Data reported in ChEMBL document CHEMBL1157108, “Rapid structural identification of cytotoxic bufadienolide sulfates in toad venom from Bufo melanosticus by LC-DAD-MS(n) and LC-SPE-NMR” (J Nat Prod, 2010).

Key:
[1] = tested on: MCF7; experiment: Growth inhibition of human MCF7 cells after 72 hrs by MTT assay; format: functional, cell-based; details: MCF7, 72 h
Procedure, shortened: (§1)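 Cells seeded at 10 000 to 40 000 cells/mL (cell-type dependent) and allowed 24 h to plate, then grown 72 h with or without compound. Culture in RPMI with 10% heat-inactivated FCS, 4 mM glutamine, gentamicin and penicillin-streptomycin. Living cells reduce MTT to formazan, read at 570 nm against a 630 nm reference. IC50 reported as mean ± SD.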

[2] = tested on: B16-F10; experiment: Growth inhibition of mouse B16F10 cells after 72 hrs by MTT assay; format: functional, cell-based; details: B16-F10, 72 h; procedure, shortened: as §1
[3] = tested on: CT26; experiment: Growth inhibition of mouse CT26 cells after 72 hrs by MTT assay; format: functional, cell-based; details: CT26, 72 h; procedure, shortened: as §1
[4] = Growth inhibition of human U373 cells after 72 hrs by MTT assay; format: functional, cell-based, U-373MG ATCC; details: U373 MG; procedure, shortened: as §1
[5] = Growth inhibition of human Hs683 cells after 72 hrs by MTT assay; format: functional, cell-based; details: Hs 683, 72 h; procedure, shortened: as §1
[6] = tested on: A549; experiment: Growth inhibition of human A549 cells after 72 hrs by MTT assay; format: functional, cell-based; details: A549, 72 h; procedure, shortened: as §1

Row | SMILES | IC50 [1] [nM] | IC50 [2] [nM] | IC50 [3] [nM] | IC50 [4] [nM] | IC50 [5] [nM] | IC50 [6] [nM]
1 | C[C@]12CC[C@H](OS(=O)(=O)O)C[C@H]1CC[C@@H]1[C@@H]2CC[C@]2(C)[C@@H](c3ccc(=O)oc3)[C@@H](O)C[C@]12O | 3290 | > 10000 | > 10000 | 525 | 177 | 464
2 | C[C@]12CC[C@H]3[C@@H](CC[C@]4(O)C[C@@H](OS(=O)(=O)O)CC[C@]34C=O)[C@@]1(O)CC[C@@H]2c1ccc(=O)oc1 | 507 | > 10000 | > 10000 | 396 | 98 | 45
3 | C[C@]12CC[C@H]3[C@@H](CC[C@@H]4C[C@@H](OS(=O)(=O)O)CC[C@@]43CO)[C@@]1(O)CC[C@@H]2c1ccc(=O)oc1 | 150 | > 10000 | > 10000 | 12 | 82 | 5
4 | C[C@]12CC[C@H](OS(=O)(=O)O)C[C@@]1(O)CC[C@@H]1[C@@H]2CC[C@]2(C)[C@@H](c3ccc(=O)oc3)CC[C@]12O | 1580 | > 10000 | > 10000 | 51 | 7 | 36
5 | C[C@]12CC[C@H]3[C@@H](CC[C@]4(O)C[C@@H](OS(=O)(=O)O)CC[C@]34CO)[C@@]1(O)CC[C@@H]2c1ccc(=O)oc1 | 120 | > 10000 | > 10000 | 323 | 50 | 80
6 | CC(=O)O[C@H]1C[C@]2(O)[C@@H]3CC[C@@H]4C[C@@H](O)CC[C@]4(C)[C@H]3[C@H](O)C(=O)[C@]2(C)[C@H]1c1ccc(=O)oc1 | 2250 | > 10000 | > 10000 | 878 | 455 | 1360
7 | C[C@@H]1O[C@@H](O[C@H]2CC[C@]3(C=O)[C@H]4CC[C@]5(C)[C@@H](c6ccc(=O)oc6)CC[C@]5(O)[C@@H]4CC[C@]3(O)C2)[C@H](O)[C@H](O)[C@H]1O[C@@H]1O[C@H](CO)[C@@H](O)[C@H](O)[C@H]1O [HELLEBRIN] | 82 | > 10000 | > 10000 | 49 | 7 | 16
